According to ChEMBL document CHEMBL3853327 (J Med Chem, 2016):

Legend:
[1] = Selectivity index, ratio of CC50 for human mock-infected MT4 cells to EC50 for HIV1 3B harboring reverse transcriptase Y188L mutant infected in human MT4 cells; type: toxicity, cell-based; details: MT4 cells (mock-infected for CC50, HIV-1 infected for EC50)
Method in brief: (§1)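 Selectivity index is CC50/EC50. CC50 is the concentration that reduces OD540 of mock-infected MT-4 cells by 50% in the 5-day MTT assay. EC50 is the 50% protection from virus-induced cytopathicity, measured in parallel on infected wells.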

[2] = tested on: Human immunodeficiency virus 1; assay: Antiviral activity against HIV1 3B harboring reverse transcriptase L100I mutant infected in human MT4 cells assessed as protection against virus induced cytotoxicity after 5 days by MTT assay; type: functional, cell-based; details: Human immunodeficiency virus 1, 3B, MT4, 120 h
Method in brief: (§2)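 MTT cytopathicity assay in MT-4 cells (6 × 10^5 cells/mL). Compounds serially diluted 5-fold in triplicate wells, run in parallel on infected and mock-infected cells. Virus added at 100−300 CCID50 per well. Viability read spectrophotometrically at 540 and 690 nm after 5 days, using the median OD of three wells. EC50 is the concentration giving 50% protection from viral cytopathogenicity.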

[3] = Inhibition of recombinant wild type HIV1 reverse transcriptase using DIG-dUTP/biotin-dUTP/dTTP assessed as suppression of biotin-dUTP incorporation after 1 hr by ELISA; set-up: species or system Human immunodeficiency virus 1
Method in brief: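 Recombinant WT HIV-1 RT in a Roche colorimetric kit: template plus DIG-dUTP, biotin-dUTP and dTTP, ±inhibitor, 1 h at 37 °C. Product captured on streptavidin plate 1 h at 37 °C, anti-DIG-POD 1 h at 37 °C, ABTS developed at 25 °C, read at OD405. IC50 is the concentration inhibiting biotin-dUTP incorporation by 50%.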

[4] = tested on: Human immunodeficiency virus 1; assay: Fold resistance, ratio of IC50 for recombinant HIV1 reverse transcriptase K103N/Y181C double mutant to IC50 for wild type HIV1 reverse transcriptase
Method in brief: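 Ratio of mutant to WT IC50. Recombinant WT and K103N/Y181C RT were assayed with a kit: template plus DIG-dUTP, biotin-dUTP and dTTP, with or without inhibitor, 1 h at 37 °C. Product was captured on streptavidin, detected with anti-DIG-POD and ABTS, and read at 405 nm. IC50 is the concentration inhibiting biotin-dUTP incorporation by 50%.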

[5] = tested on: Human immunodeficiency virus 1; assay: Antiviral activity against HIV1 3B harboring reverse transcriptase Y188L mutant infected in human MT4 cells assessed as protection against virus induced cytotoxicity after 5 days by MTT assay; type: functional, cell-based; details: Human immunodeficiency virus 1, 3B, MT4, 120 h; method in brief: as §2
[6] = Selectivity index, ratio of CC50 for human mock-infected MT4 cells to EC50 for HIV1 3B harboring reverse transcriptase F227L/V106A double mutant infected in human MT4 cells; type: toxicity, cell-based; details: MT4 cells (mock-infected for CC50, HIV-1 infected for EC50); method in brief: as §1
[7] = Selectivity index, ratio of CC50 for human mock-infected MT4 cells to EC50 for HIV1 3B harboring reverse transcriptase E138K mutant infected in human MT4 cells; type: toxicity, cell-based; details: MT4 cells (mock-infected for CC50, HIV-1 infected for EC50); method in brief: as §1
[8] = Selectivity index, ratio of CC50 for human mock-infected MT4 cells to EC50 for HIV1 3B harboring reverse transcriptase K103N mutant infected in human MT4 cells; type: toxicity, cell-based; details: MT4 cells (mock-infected for CC50, HIV-1 infected for EC50); method in brief: as §1
[9] = Selectivity index, ratio of CC50 for human mock-infected MT4 cells to EC50 for HIV1 3B harboring reverse transcriptase Y181C mutant infected in human MT4 cells; type: toxicity, cell-based; details: MT4 cells (mock-infected for CC50, HIV-1 infected for EC50); method in brief: as §1
[10] = Selectivity index, ratio of CC50 for human mock-infected MT4 cells to EC50 for wild type HIV1 3B harboring reverse transcriptase infected in human MT4 cells; type: toxicity, cell-based; details: MT4 cells (mock-infected for CC50, HIV-1 infected for EC50); method in brief: as §1
[11] = tested on: Human immunodeficiency virus 1; assay: Antiviral activity against HIV1 3B harboring reverse transcriptase K103N mutant infected in human MT4 cells assessed as protection against virus induced cytotoxicity after 5 days by MTT assay; type: functional, cell-based; details: Human immunodeficiency virus 1, 3B, MT4, 120 h; method in brief: as §2
[12] = Cytotoxicity against human mock-infected MT4 cells assessed as reduction in cell viability after 5 days by MTT assay; type: toxicity, cell-based
Method in brief: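 Mock-infected MT-4 cells (6 × 10^5 cells/mL at seeding) with serial 5-fold compound dilutions in triplicate wells. Viability read by MTT after 5 days, absorbance at 540 and 690 nm, median OD of three wells. CC50 is the concentration reducing OD540 of mock-infected cells by 50%.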

[13] = tested on: Human immunodeficiency virus 1; assay: Antiviral activity against HIV1 3B harboring reverse transcriptase F227L/V106A double mutant infected in human MT4 cells assessed as protection against virus induced cytotoxicity after 5 days by MTT assay; type: functional, cell-based; details: Human immunodeficiency virus 1, 3B, MT4, 120 h; method in brief: as §2
[14] = tested on: Human immunodeficiency virus 1; assay: Antiviral activity against wild type HIV1 3B harboring reverse transcriptase infected in human MT4 cells assessed as protection against virus induced cytotoxicity after 5 days by MTT assay; type: functional, cell-based; details: Human immunodeficiency virus 1, 3B, MT4, 120 h
Method in brief: as §2, with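 “wells.” for “wells. EC50 is the concentration giving 50% protection from viral cytopathogenicity.”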

[15] = tested on: Human immunodeficiency virus 1; assay: Antiviral activity against HIV1 3B harboring reverse transcriptase Y181C mutant infected in human MT4 cells assessed as protection against virus induced cytotoxicity after 5 days by MTT assay; type: functional, cell-based; details: Human immunodeficiency virus 1, 3B, MT4, 120 h
Method in brief: as §2, with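 “wells.” for “wells. EC50 is the concentration giving 50% protection from viral cytopathogenicity.”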

[16] = Selectivity index, ratio of CC50 for human mock-infected MT4 cells to EC50 for HIV1 3B harboring reverse transcriptase L100I mutant infected in human MT4 cells; type: toxicity, cell-based; details: MT4 cells (mock-infected for CC50, HIV-1 infected for EC50); method in brief: as §1
[17] = molecular target: Human immunodeficiency virus type 1 reverse transcriptase (Human immunodeficiency virus 1, UniProt Q72547, K103N/Y181C); assay: Inhibition of recombinant HIV1 reverse transcriptase K103N/Y181C double mutant using DIG-dUTP/biotin-dUTP/dTTP assessed as suppression of biotin-dUTP incorporation after 1 hr by ELISA
[18] = Antiviral activity against HIV2 ROD harboring reverse transcriptase infected in human MT4 cells assessed as protection against virus induced cytotoxicity after 5 days by MTT assay; type: functional, cell-based, Human immunodeficiency virus type 2 (ISOLATE ROD); details: Human immunodeficiency virus 2, MT4, 120 h; method in brief: as §2
[19] = Selectivity index, ratio of CC50 for human mock-infected MT4 cells to EC50 for HIV1 RES056 harboring reverse transcriptase K103N/Y181C double mutant infected in human MT4 cells; type: toxicity, cell-based; details: MT4 cells (mock-infected for CC50, HIV-1 infected for EC50); method in brief: as §1
[20] = tested on: Human immunodeficiency virus 1; assay: Antiviral activity against HIV1 3B harboring reverse transcriptase E138K mutant infected in human MT4 cells assessed as protection against virus induced cytotoxicity after 5 days by MTT assay; type: functional, cell-based; details: Human immunodeficiency virus 1, 3B, MT4, 120 h; method in brief: as §2
[21] = tested on: Human immunodeficiency virus 1; assay: Antiviral activity against HIV1 RES056 harboring reverse transcriptase K103N/Y181C double mutant infected in human MT4 cells assessed as protection against virus induced cytotoxicity after 5 days by MTT assay; type: functional, cell-based; details: Human immunodeficiency virus 1, RES056, MT4, 120 h
Method in brief: as §2, with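 “wells.” for “wells. EC50 is the concentration giving 50% protection from viral cytopathogenicity.”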

Row | SMILES | selectivity ratio [1] | EC50 [2] [nM] | IC50 [3] [nM] | Ratio IC50 [4] | EC50 [5] [nM] | selectivity ratio [6] | selectivity ratio [7] | selectivity ratio [8] | selectivity ratio [9] | selectivity ratio [10] | EC50 [11] [nM] | CC50 at 120 h [12] [nM] | EC50 [13] [nM] | EC50 [14] [nM] | EC50 [15] [nM] | selectivity ratio [16] | IC50 [17] [nM] | EC50 [18] [nM] | selectivity ratio [19] | EC50 [20] [nM] | also measured
1 | Cc1cc(C)c(Oc2nc(NC3CCN(Cc4ccc(F)cc4)CC3)nc3ccsc23)c(C)c1 | 17 | 1210 | 1230 | 5.34 | 715 | 2 | 72 | 130 | 66 | 465 | 91.8 | 11900 | 5310 | 25.7 | 182 | 10 | 6570 | > 11900 | 2 | 166 | –
2 | Cc1cc(C)c(Oc2nc(NC3CCN(Cc4cccc(C#N)c4)CC3)nc3ccsc23)c(C)c1 | 120 | 476 | 1060 | 5.25 | 143 | 44 | 339 | 445 | 89 | 819 | 38.7 | 17200 | 392 | 21.1 | 193 | 36 | 5570 | > 17200 | ≤ 3 | 50.9 | –
3 | Cc1cn([C@H]2C[C@H](N=[N+]=[N-])[C@@H](CO)O2)c(=O)[nH]c1=O [ZIDOVUDINE] | > 1180 | 3.8 | – | – | 6.3 | > 1560 | > 1030 | > 1430 | > 1120 | > 13100 | 5.2 | > 93600 | – | 5.8 | 6.7 | > 1990 | – | 6.6 | > 9150 | 7.3 | EC50 [21]: 10 nM
4 | Cc1cc(C#N)cc(C)c1Oc1nc(NC2CCN(Cc3ccc(F)cc3)CC2)nc2ccsc12 | 3140 | 90.9 | 810 | 3.17 | 44.8 | 198 | 4100 | 16200 | 3740 | 18700 | 8.7 | 141000 | 712 | 7.5 | 37.8 | 1550 | 2570 | ≥ 141000 | 131 | 34.4 | –
5 | COC(=O)c1ccc(CN2CCC(Nc3nc(Oc4c(C)cc(C)cc4C)c4sccc4n3)CC2)cc1 | 102 | 650 | 1240 | 9.92 | 243 | 13 | 629 | 263 | 154 | 1610 | 94.6 | 24900 | 1850 | 15.4 | 161 | 38 | 12300 | > 24900 | 5 | 39.5 | –
6 | Cc1cc(C)c(Oc2nc(NC3CCN(Cc4ccc(F)cc4F)CC3)nc3ccsc23)c(C)c1 | 18 | 1240 | 1600 | 30 | 787 | 2 | 80 | 86 | 21 | 380 | 163 | 14000 | 6610 | 36.8 | 660 | 11 | 46400 | > 14000 | < 1 | 174 | –
